These results are taken from BindingDB's records for doi:10.1021/jm9600205 (National Institute of Diabetes, 1996).

This test addresses Adenosine receptor A2a (Rattus norvegicus, UniProt P30543). Nature of the test: Displacement of [3H]-CGS- 21680 binding to Adenosine A2A receptor in rat striatal membranes. The procedure, abridged: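 Adenosine deaminase (3 units/mL) present during preparation, 30 min preincubation at 30 °C and incubation. At least five competitor concentrations over 3 orders of magnitude.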
(Loss of bound radioactivity is the signal in a displacement assay; it reports binding, not function.)

Chain of Adenosine receptor A2a (P30543 whole entry): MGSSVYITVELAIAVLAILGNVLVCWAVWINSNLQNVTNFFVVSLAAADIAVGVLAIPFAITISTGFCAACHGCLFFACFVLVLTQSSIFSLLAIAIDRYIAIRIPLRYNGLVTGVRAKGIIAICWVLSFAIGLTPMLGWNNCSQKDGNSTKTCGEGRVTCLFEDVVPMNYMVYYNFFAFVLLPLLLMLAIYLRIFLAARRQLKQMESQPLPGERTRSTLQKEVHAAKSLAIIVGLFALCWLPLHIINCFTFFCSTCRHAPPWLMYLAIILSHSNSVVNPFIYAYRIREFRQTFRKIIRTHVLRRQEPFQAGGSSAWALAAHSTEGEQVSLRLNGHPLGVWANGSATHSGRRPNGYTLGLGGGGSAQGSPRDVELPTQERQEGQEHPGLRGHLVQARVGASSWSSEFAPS

`CCOC(=O)C1=C(c2ccccc2)N=C(C)C(C(=O)OCC)C1C` (configuration not stated) [2,4-Dimethyl-6-phenyl-1,4-dihydro-pyridine-3,5-dicarboxylic acid diethyl ester] yielded a Ki of 35.9 µM. `CCOC(=O)C1=C(C)N=C(C)C(C(=O)OC)C1C` (configuration not stated) [2,4,6-Trimethyl-1,4-dihydro-pyridine-3,5-dicarboxylic acid 3-ethyl ester 5-methyl ester] showed a Ki of 46.1 µM.

A word on the Ki: it is a measure of affinity in units of concentration, obtained from inhibition or displacement. Read a low Ki as a stronger hold on the target.
